The results in this text go back to ChEMBL document CHEMBL3046095, “Synthesis and antiviral activities of amide derivatives containing the alpha-aminophosphonate moiety” (J Agric Food Chem, 2008).

Values after ≈ are worked out from the molar mass of the structure shown.

In assay [1] the test system is Tobacco mosaic virus. Put plainly: Antiviral activity against Tobacco mosaic virus (TMV) pre-treated with 500 ug/mL compound for 30 min followed by inoculation on left side of Nicotiana tabacum leaves assessed as virus inactivation effect measured 3 to 4 days post viral infection. The assay is classed as functional. Put shortly:
(§1)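 Inactivation assay on N. tabacum leaves, with a solvent–virus mixture inoculated as control. Local lesion numbers were recorded 3–4 d after inoculation, three repetitions per compound. Inhibition % was derived from mean lesion counts relative to control.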

The test system of assay [2] is Tobacco mosaic virus. Put plainly: Antiviral activity against Tobacco mosaic virus (TMV) inoculated on 500 ug/mL compound smeared Nicotiana tabacum leaves assessed as protective effect against viral infection measured 3 to 4 days post viral infection. It counts as functional. Summed up: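 Half-leaf assay on same-age growing Nicotiana tabacum leaves: compound solution smeared on left half, solvent on right half as control. After 12 h, leaves scattered with silicon carbide were brush-inoculated with TMV at 6 × 10^-3 mg/mL. Local lesions were counted 3–4 d post-inoculation, three repetitions. Inhibition % = (control mean lesions − treated mean lesions)/control mean lesions × 100.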

The subject of assay [3] is Tobacco mosaic virus. The assay is described as follows: Antiviral activity against Tobacco mosaic virus (TMV) inoculated on whole Nicotiana tabacum leaves followed by smearing with 500 ug/mL compound solution on left side of leaves assessed as viral infection curative effect measured 3 to 4 days post viral infection. The assay is classed as functional. Summed up: (§2)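 Whole same-age growing N. tabacum leaves were dip-inoculated with TMV at 6 × 10^-3 mg/mL, then washed with water and dried. Compound solution was smeared on left half, solvent on right half as control. Local lesions were counted 3–4 d after inoculation, three repetitions per compound. Inhibition % = (control mean lesions − treated mean lesions)/control mean lesions × 100.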

In assay [4] the test system is Tobacco mosaic virus. The assay is described as follows: Antiviral activity against Tobacco mosaic virus (TMV) pre-treated with 250 ug/mL compound for 30 min followed by inoculation on left side of Nicotiana tabacum leaves assessed as virus inactivation effect measured 3 to 4 days post viral infection. The assay is classed as functional. Put shortly:
as §1

Assay [5] concerns Tobacco mosaic virus. The assay is described as follows: Antiviral activity against Tobacco mosaic virus (TMV) pre-treated with compound for 30 min followed by inoculation on left side of Nicotiana tabacum leaves assessed as virus inactivation effect measured 3 to 4 days post viral infection. It counts as functional, organism-based. Put shortly:
as §1

Assay [6] has as its system Tobacco mosaic virus. The assay is described as follows: Antiviral activity against Tobacco mosaic virus (TMV) inoculated on whole Nicotiana tabacum leaves followed by smearing with compound solution on left side of leaves assessed as viral infection curative effect measured 3 to 4 days post viral infection. It counts as functional, organism-based. Put shortly: as §2

Assay [7] relates to Tobacco mosaic virus. Put plainly: Antiviral activity against Tobacco mosaic virus (TMV) pre-treated with 125 ug/mL compound for 30 min followed by inoculation on left side of Nicotiana tabacum leaves assessed as virus inactivation effect measured 3 to 4 days post viral infection. It counts as functional. Summed up:
as §1

The test system of assay [8] is Tobacco mosaic virus. The assay is described as follows: Antiviral activity against Tobacco mosaic virus (TMV) inoculated on whole Nicotiana tabacum leaves followed by smearing with 125 ug/mL compound solution on left side of leaves assessed as viral infection curative effect measured 3 to 4 days post viral infection. It counts as functional. Summed up:
as §2

In assay [9] the test system is Tobacco mosaic virus. Put plainly: Antiviral activity against Tobacco mosaic virus (TMV) pre-treated with 62.5 ug/mL compound for 30 min followed by inoculation on left side of Nicotiana tabacum leaves assessed as virus inactivation effect measured 3 to 4 days post viral infection. The assay is classed as functional. Put shortly: as §1
In assay [10] the test system is Tobacco mosaic virus. The assay is described as follows: Antiviral activity against Tobacco mosaic virus (TMV) inoculated on whole Nicotiana tabacum leaves followed by smearing with 250 ug/mL compound solution on left side of leaves assessed as viral infection curative effect measured 3 to 4 days post viral infection. It counts as functional. Put shortly:
as §2

For `CCOP(=O)(OCC)C(NC(=O)c1cc(OC)c(OC)c(OC)c1)c1ccccc1F` (configuration not stated), the Activity in assay [1] turned out to be 33.7%; in assay [2], 41.2%; in [3] it was 17.1%.
`CCOP(=O)(OCC)C(NC(=O)c1ccccc1F)c1ccccc1F` (configuration not stated): the Activity in assay [1] came to 80%; in assay [2] it was 50%; in [3] it was 20.8%.
On to `CCOP(=O)(OCC)C(NC(=O)/C=C/c1ccccc1)c1ccccc1` (configuration not stated) [(E)-DIETHYL CINNAMAMIDO(PHENYL)METHYLPHOSPHONATE], for which the Activity in assay [4] came out at 79.9%; in assay [1], 88.2%; in assay [2], 58.7%; in assay [3] it was 50%; in assay [7] it was 61.2%; in assay [8] it was 32.3%. In addition, the Activity in assay [9] was 49.1%; in [10] it was 39.9%. Moreover, the EC50 – broadly, the concentration needed to bring the measured effect to its halfway point – in assay [5] was 65.2 µg/mL (≈ 175 µM); in [6] it was 439 µg/mL (≈ 1180 µM).
Turning to `CCOP(=O)(OCC)C(NC(=O)c1cccc(F)c1)c1ccccc1` (configuration not stated) [DIETHYL(3-FLUOROBENZAMIDO)(PHENYL)METHYLPHOSPHONATE], the Activity was 82.1% in assay [1], 56% in assay [2] and 24.6% in assay [3].
Consider `CCCOP(=O)(OCCC)C(NC(=O)c1ccccc1)c1ccccc1` (configuration not stated) [DIPROPYL BENZAMIDO(PHENYL)METHYLPHOSPHONATE], for which the Activity in [4] worked out at 51%; in assay [1], 78.9%; in assay [2] it was 49.9%; in assay [3], 42%; in [7], 23%; in assay [8], 14%. For the same molecule, the Activity was found to be 10% in assay [9] and 23.9% in assay [10]. Also, the figures for the EC50 in assay [5] and in assay [6] were 279 µg/mL (≈ 743 µM) and 560 µg/mL (≈ 1490 µM), respectively.
On to `CCOP(=O)(OCC)C(NC(=O)c1ccccc1)c1ccccc1F` (configuration not stated) [DIETHYL BENZAMIDO(2-FLUOROPHENYL)METHYLPHOSPHONATE], for which the Activity in [1] was 70%; in [2], 43.1%; in assay [3], 32.2%.
As to `CNCC(=O)N[C@@H](CO)C(=O)N[C@H]1[C@H](O)[C@@H](O)[C@H](n2ccc(N)nc2=O)O[C@@H]1C(N)=O` [NINGNANMYCIN], the Activity in [4] turned out to be 100%; in assay [1] it was 100%; in [2], 60.2%; in [3] it was 55.4%; in assay [7] it was 78.4%; in assay [8] it was 40.9%. The values for the Activity in [9] and in assay [10] were 69% and 51%, respectively. Further, the EC50 in assay [5] stood at 55.6 µg/mL (≈ 125 µM); in assay [6], 246 µg/mL (≈ 555 µM).
For the molecule `CCOP(=O)(OCC)C(NC(=O)/C=C/c1ccccc1)c1ccccc1F` (configuration not stated), the Activity in assay [1] came to 51.5%; in [2] it was 39%; in assay [3], 22.4%.
The like results for `CCOP(=O)(OCC)C(NC(=O)c1ccccc1)c1ccccc1` (configuration not stated) [DIETHYL BENZAMIDO(PHENYL)METHYLPHOSPHONATE] were, in that order, 42.4%, 39.1% and 8.7%.
Take `CCOP(=O)(OCC)C(NC(=O)c1ccccc1C(F)(F)F)c1ccccc1F` (configuration not stated): the Activity in assay [1] is recorded as 62.2%; in assay [2] it was 39.2%; in assay [3], 2.1%.
With `CCCOP(=O)(OCCC)C(NC(=O)c1ccccc1C(F)(F)F)c1ccccc1` (configuration not stated) [DIPROPYL PHENYL(2-(TRIFLUOROMETHYL)BENZAMIDO)METHYLPHOSPHONATE], the Activity in [4] was 60%; in assay [1], 80%; in assay [2], 44%; in assay [3], 53.7%; in [7], 39.2%; in assay [8], 31.6%. Also, the results for the Activity in [9] and in [10] were 31.2% and 38%, respectively. The EC50 in assay [5] was determined as 199 µg/mL (≈ 449 µM); in [6], 422 µg/mL (≈ 952 µM).
On to `CCOP(=O)(OCC)C(NC(=O)c1ccccc1Cl)c1ccccc1` (configuration not stated) [DIETHYL(2-CHLOROBENZAMIDO)(PHENYL)METHYLPHOSPHONATE], for which the Activity in assay [4] worked out at 82.2%; in assay [1], 90.6%; in [2] it was 58%; in assay [3] it was 19%; in assay [7], 60.9%; in assay [9], 59%. The EC50 in assay [5] is 60 µg/mL (≈ 157 µM).
Turning to `CCOP(=O)(OCC)C(NC(=O)c1ccccc1F)c1ccccc1` (configuration not stated) [DIETHYL(2-FLUOROBENZAMIDO)(PHENYL)METHYLPHOSPHONATE], the Activity was 70.9% in assay [4]; 78% in assay [1]; 42% in [2]; 53.6% in assay [3]; 47.2% in [7]; 34% in assay [8]. Also, the Activity in assay [9] is 36.7%; in assay [10] it was 49%. In addition, the values for the EC50 in assay [5] and in [6] were 119 µg/mL (≈ 326 µM) and 256 µg/mL (≈ 700 µM), respectively.
`CCOP(=O)(OCC)C(NC(=O)c1ccccc1Cl)c1ccccc1F` (configuration not stated): the Activity in [1] was 39%; in assay [2] it was 40.9%; in assay [3], 19.7%.
On to `CCOP(=O)(OCC)C(NC(=O)c1cc(OC)c(OC)c(OC)c1)c1ccccc1` (configuration not stated) [DIETHYL PHENYL(3,4,5-TRIMETHOXYBENZAMIDO)METHYLPHOSPHONATE], for which the Activity came to 45.6% in assay [1], 42% in [2] and 35.6% in assay [3].
For the molecule `CCOP(=O)(OCC)C(NC(=O)c1ccc(F)cc1)c1ccccc1` (configuration not stated) [DIETHYL(4-FLUOROBENZAMIDO)(PHENYL)METHYLPHOSPHONATE], the Activity in [4] was found to be 100%; in [1] it was 99.1%; in [2] it was 65.7%; in assay [3], 19.2%; in assay [7], 76.1%; in [9], 70%. The EC50 in assay [5] was found to be 54.8 µg/mL (≈ 150 µM).
As to `CCCOP(=O)(OCCC)C(NC(=O)c1cccc(F)c1)c1ccccc1` (configuration not stated) [DIPROPYL(3-FLUOROBENZAMIDO)(PHENYL)METHYLPHOSPHONATE], the Activity in assay [4] stood at 65%; in assay [1], 86.6%; in assay [2] it was 50.9%; in [3] it was 43%; in assay [7], 46%; in assay [8] it was 12.9%. Further, the figures for the Activity in assay [9] and in assay [10] were 40.1% and 21%, respectively. For the same molecule, the results for the EC50 in [5] and in assay [6] were 150 µg/mL (≈ 381 µM) and 546 µg/mL (≈ 1390 µM), respectively.
Consider `CCOP(=O)(OCC)C(NC(=O)c1ccccc1C(F)(F)F)c1ccccc1` (configuration not stated) [DIETHYL PHENYL(2-(TRIFLUOROMETHYL)BENZAMIDO)METHYLPHOSPHONATE], for which the Activity in [1] turned out to be 45.3%; in [2], 41.1%; in [3], 2.4%.
As for `CCCOP(=O)(OCCC)C(NC(=O)c1cc(OC)c(OC)c(OC)c1)c1ccccc1` (configuration not stated) [DIPROPYL PHENYL(3,4,5-TRIMETHOXYBENZAMIDO)METHYLPHOSPHONATE], the Activity in assay [4] came to 61%; in assay [1], 83.4%; in [2], 58.8%; in assay [3], 55%; in [7], 30.3%; in assay [8], 40.9%. Moreover, the Activity is recorded as 28.8% in assay [9] and 50.6% in [10]. Moreover, the EC50 in assay [5] amounted to 210 µg/mL (≈ 451 µM); in assay [6], 250 µg/mL (≈ 537 µM).
Consider `CCOP(=O)(OCC)C(NC(=O)c1cccc(F)c1)c1ccccc1F` (configuration not stated), for which the Activity worked out at 70.7% in assay [1], 41% in assay [2] and 6.2% in [3].
